Data: ChEMBL document CHEMBL1126720 (J Med Chem, 1993)

Columns and labels:
[1] = (§1) Cytotoxicity was measured for 90% kill in UV4 cells under aerobic conditions; assay type: functional, Cricetulus griseus
Outline: (§2)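 Clonogenic assay in magnetically stirred 10-mL suspensions of late log-phase UV4 cells at 2×10^6 cells/mL, 37 °C, continuously gassed with 5% CO2 in air or N2; samples removed periodically across a range of drug concentrations. CT10 (concentration × time for 10% survival) taken from survival curves; hypoxic selectivity = ratio of aerobic to hypoxic CT10.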

[2] = Ratio of aerobic CT10 to that of hypoxic CT10 (for a 1-h exposure); assay type: functional; outline: as §2
[3] = Hypersensitivity factor is the ratio of IC50(AA8) to IC50(UV4) under aerobic conditions; assay type: functional
Outline: (§3)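 Log-phase AA8 (200 viable cells/well) or UV4 (300 viable cells/well) cells with 5000 lethally irradiated AA8 feeder cells per well, in α-MEM with 10% heat-inactivated fetal calf serum. Cell mass read after 72-78 h by methylene blue protein staining and absorbance. IC50 = concentration reducing cell mass to 50% of the mean of 8 same-plate controls; means of at least 3 determinations ± SEM. Hypersensitivity factor = aerobic IC50(AA8)/IC50(UV4).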

[4] = Growth inhibition against CHO-derived cell line AA8; assay type: functional, cell-based, Cricetulus griseus; outline: as §3
UV4 = assay: as §1; assay type: functional; conditions: Cricetulus griseus; outline: as §2
[5] = Ratio of aerobic CT10 to that of hypoxic CT10; assay type: functional; outline: as §2
[6] = Growth inhibition against CHO-derived cell line AA8 (Non toxic at solubility limit) [RB6145 used as positive control]; assay type: functional, cell-based, Cricetulus griseus; outline: as §3
[7] = Hypersensitivity factor is the ratio of IC50(AA8) to IC50(UV4) under aerobic conditions; ND = Nontoxic at the solubility level; assay type: functional; outline: as §3
[8] = Cricetulus griseus, CHO-derived

Compound: O=[N+]([O-])c1nccn1CC(O)CNCCBr (stereo not given)
- CT10 [1]: 6600 µM·h
- Ratio [2]: 50
- HF ratio [3]: 5.9
- IC50 [4, 8]: 145 µM

Compound: CCN(CC)CCN
- HF ratio [3]: 0.99
- IC50 [4, 8]: 19000 µM

Compound: ClCCNCCNCCCl
- HF ratio [3]: 29
- IC50 [4, 8]: 30 µM

Compound: CCNCCNCC
- HF ratio [3]: 0.7
- IC50 [4, 8]: 2400 µM

Compound: Bis (2,4-pentanedionato) (N,N'-bis(2-chloroethyl)ethylenediamine)cobalt(III) Percholate [listing 1 of 2 here]
- IC50 ([4]; cho-derived): 890 µM

Compound: Bis (2,4-pentanedionato) (N,N'-bis(2-chloroethyl)ethylenediamine)cobalt(III) Percholate [listing 2 of 2 here]
- CT10 (UV4): 21500 µM·h
- HF ratio [3]: 14
- Ratio [5]: 1.6

Compound: Bis (2,4-pentanedionato) (N,N'-bis(2-diethylethylenediamine)cobalt(III) Percholate [listing 1 of 2 here]
- IC50 [6]: > 5 mM

Compound: Bis (2,4-pentanedionato) (N,N'-bis(2-diethylethylenediamine)cobalt(III) Percholate [listing 2 of 2 here]
- HF ratio [7]: Nontoxic

Compound: Bis (2,4-pentanedionato) (N,N-bis(2-chloroethyl)ethylenediamine)cobalt(III) Percholate [listing 1 of 2 here]
- IC50 ([4]; cho-derived): 3.1 µM

Compound: Bis (2,4-pentanedionato) (N,N-bis(2-chloroethyl)ethylenediamine)cobalt(III) Percholate [listing 2 of 2 here]
- CT10 (UV4): 0.64 µM·h
- HF ratio [3]: 64
- Ratio [5]: 1.9

Compound: Bis (2,4-pentanedionato) (N,N-diethylethylenediamine)cobalt(III) Percholate [listing 1 of 2 here]
- IC50 ([4]; cho-derived): 34 µM

Compound: Bis (2,4-pentanedionato) (N,N-diethylethylenediamine)cobalt(III) Percholate [listing 2 of 2 here]
- HF ratio [3]: 0.9

Compound: Bis (3-chlorol-2,4-pentanedionato) (N,N-bis(2-chloroethyl)ethylenediamine)cobalt(III) Percholate [listing 1 of 2 here]
- IC50 ([4]; cho-derived): 26 µM

Compound: Bis (3-chlorol-2,4-pentanedionato) (N,N-bis(2-chloroethyl)ethylenediamine)cobalt(III) Percholate [listing 2 of 2 here]
- HF ratio [3]: 13

Compound: Bis (3-ethyl-2,4-pentanedionato) (N,N'-bis(2-chloroethyl)ethylenediamine)cobalt(III) Percholate [listing 1 of 2 here]
- IC50 ([4]; cho-derived): 139 µM

Compound: Bis (3-ethyl-2,4-pentanedionato) (N,N'-bis(2-chloroethyl)ethylenediamine)cobalt(III) Percholate [listing 2 of 2 here]
- HF ratio [3]: 4.8

Compound: Bis (3-ethyl-2,4-pentanedionato) (N,N-bis(2-chloroethyl)ethylenediamine)cobalt(III) Percholate [listing 1 of 2 here]
- IC50 ([4]; cho-derived): 2.3 µM

Compound: Bis (3-ethyl-2,4-pentanedionato) (N,N-bis(2-chloroethyl)ethylenediamine)cobalt(III) Percholate [listing 2 of 2 here]
- CT10 (UV4): 0.51 µM·h
- HF ratio [3]: 20
- Ratio [5]: 4.9

Compound: Bis (3-methyl-2,4-pentanedionato) (N,N'-bis(2-chloroethyl)ethylenediamine)cobalt(III) Percholate [listing 1 of 2 here]
- IC50 ([4]; cho-derived): 650 µM

Compound: Bis (3-methyl-2,4-pentanedionato) (N,N'-bis(2-chloroethyl)ethylenediamine)cobalt(III) Percholate [listing 2 of 2 here]
- CT10 (UV4): > 2720 µM·h
- HF ratio [3]: 2.7
- Ratio [5]: > 1

Compound: Bis (3-methyl-2,4-pentanedionato) (N,N-bis(2-chloroethyl)ethylenediamine)cobalt(III) Percholate [listing 1 of 2 here]
- IC50 ([4]; cho-derived): 4.6 µM

Compound: Bis (3-methyl-2,4-pentanedionato) (N,N-bis(2-chloroethyl)ethylenediamine)cobalt(III) Percholate [listing 2 of 2 here]
- CT10 (UV4): 2.4 µM·h
- HF ratio [3]: 48
- Ratio [5]: 20

Compound: Bis (3-n-propyl-2,4-pentanedionato) (N,N-bis(2-chloroethyl)ethylenediamine)cobalt(III) Percholate [listing 1 of 2 here]
- IC50 ([4]; cho-derived): 1.35 µM

Compound: Bis (3-n-propyl-2,4-pentanedionato) (N,N-bis(2-chloroethyl)ethylenediamine)cobalt(III) Percholate [listing 2 of 2 here]
- IC50 ([4]; cho-derived): 18.5 µM
